Experimental findings from ChEMBL document CHEMBL3259568 (Bioorg Med Chem, 2014) are described below.

In data set [1] the test system is Rattus norvegicus. Briefly: Ulcerogenic activity in albino rat stress model assessed as ulcer index at 10 mg/kg, po after 7 hrs. The data set is classed as toxicity, organism-based. Set-up: dose 10 mg/kg, route oral. Particulars: in vivo. The procedure, abridged:
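Albino rats of either sex (170–250 g), six per group, starved 48 h with water, dosed orally 10 mg/kg in sodium CMC; killed 7 h later. Stomach opened along greater curvature and everted; lesions counted in five size classes (pinpoint to >4 mm) to give ulcer index, reported as min–max range.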

For data set [2], the system named is Mus musculus. The experiment in a line: Analgesic activity in albino mouse assessed as protection against glacial acetic acid-induced writhing at 19.5 mg/kg, po administered 0.5 hrs followed by glacial acetic acid challenge measured for 15 mins relative to control. The data set is classed as functional. In short, it runs like this:
(§1)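 Mice (20–25 g) pre-screened 24 h earlier with i.p. 10 ml/kg 0.6% glacial acetic acid; only responders used. Oral dosing as suspension in 0.5% sodium CMC 30 min before acetic acid challenge. Writhing episodes counted for 15 min; group means versus vehicle control; ANOVA with Dunnett test.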
A general note: In writhing tests, fewer writhes than in controls are read as antinociception.

Data set [3] relates to Rattus norvegicus. The experiment in a line: Acute antiinflammatory activity in albino rat assessed as inhibition of carrageenan-induced paw edema at 13.5 mg/kg, po administered 1 hr followed by carrageenan challenge measured at 4 hrs by plethysmometric analysis relative to control. Type of data set: functional. The procedure, abridged: (§2)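 Male albino rats (170–220 g), fasted ≥12 h with water, six per group. Oral dosing in 0.5% sodium CMC (control 1 ml vehicle), then 1 h later subplantar 0.05 ml of 1% carrageenan into left hind footpad. […] Mean ± SEM, ANOVA/Dunnett.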
A general note: In the carrageenan paw model, swelling and tenderness develop within hours.

The test system of data set [4] is Rattus norvegicus. The experiment in a line: Acute antiinflammatory activity in albino rat assessed as inhibition of carrageenan-induced paw edema at 13.5 mg/kg, po administered 1 hr followed by carrageenan challenge measured at 2 hrs by plethysmometric analysis relative to control. Type of data set: functional. The procedure, abridged:
as §2

The subject of data set [5] is Rattus norvegicus. Briefly: Antipyretic activity in albino rat assessed as yeast-induced pyrexia at 135 mg/kg, po measured at 5 hrs by telethermometer (reference value: 37.89 degC). The data set is classed as functional. The procedure, abridged:
(§3)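 Male albino rats (170–230 g) given s.c. 2.5 ml 20% aqueous baker's yeast; rectal temperature by telethermometer before and at 18 h (taken as 0 h). Rats with 1–2 °C rise, six per group, dosed orally 30 min later (control 1 ml 0.5% sodium CMC). Temperature recorded hourly to 5 h; temperature index = sum of mean changes from 0 h.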

For data set [6], the system named is Rattus norvegicus. The experiment in a line: Antipyretic activity in albino rat assessed as yeast-induced pyrexia at 135 mg/kg, po measured at 4 hrs by telethermometer (reference value: 38 degC). Type of data set: functional. In short, it runs like this:
as §3

In data set [7] the test system is Rattus norvegicus. The experiment in a line: Antipyretic activity in albino rat assessed as yeast-induced pyrexia at 135 mg/kg, po measured at 1 hr by telethermometer (reference value: 38.26 degC). The data set is classed as functional. In short, it runs like this:
as §3

In data set [8] the test system is Rattus norvegicus. Briefly: Antipyretic activity in albino rat assessed as yeast-induced pyrexia at 135 mg/kg, po measured at 3 hrs by telethermometer (reference value: 38.11 degC). The data set is classed as functional. In short, it runs like this:
as §3

Data set [9] concerns Rattus norvegicus. Briefly: Antipyretic activity in albino rat assessed as decrease in yeast-induced pyrexia by measuring temperature index at 135 mg/kg, po measured over 5 hrs by telethermometer (reference value: 1.04 degC). Type of data set: functional. In short, it runs like this:
as §3

Data set [10] has as its system Rattus norvegicus. The experiment in a line: Antipyretic activity in albino rat assessed as yeast-induced pyrexia at 135 mg/kg, po measured at 2 hrs by telethermometer (reference value: 38.20 degC). The data set is classed as functional. The procedure, abridged:
as §3

The subject of data set [11] is Mus musculus. The experiment in a line: Acute toxicity in albino mouse assessed as mortality at 2000 mg/kg, po measured continuously for 3 hrs followed by every 30 mins for next 3 hrs up to 24 hrs. Type of data set: organism-based. Particulars: in vivo. On the set-up: dose 2000 mg/kg, route oral. In short, it runs like this: (§4)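 OECD guideline test. Albino mice of either sex, 20–25 g, six per group, fasted 24 h with water ad libitum. Compounds suspended in 0.5% aqueous sodium CMC and given orally in increasing doses of 10, 20, 100, 200, 1000 and 2000 mg/kg b.w. Animals watched continuously for 3 h for general behavioural, neurological and autonomic profiles, then every 30 min for 3 h, then up to 24 h or until death.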

Data set [12] has as its target T1, Prostaglandin G/H synthase 1 (Ovis aries) (UniProt P05979).
T1 sequence (whole entry): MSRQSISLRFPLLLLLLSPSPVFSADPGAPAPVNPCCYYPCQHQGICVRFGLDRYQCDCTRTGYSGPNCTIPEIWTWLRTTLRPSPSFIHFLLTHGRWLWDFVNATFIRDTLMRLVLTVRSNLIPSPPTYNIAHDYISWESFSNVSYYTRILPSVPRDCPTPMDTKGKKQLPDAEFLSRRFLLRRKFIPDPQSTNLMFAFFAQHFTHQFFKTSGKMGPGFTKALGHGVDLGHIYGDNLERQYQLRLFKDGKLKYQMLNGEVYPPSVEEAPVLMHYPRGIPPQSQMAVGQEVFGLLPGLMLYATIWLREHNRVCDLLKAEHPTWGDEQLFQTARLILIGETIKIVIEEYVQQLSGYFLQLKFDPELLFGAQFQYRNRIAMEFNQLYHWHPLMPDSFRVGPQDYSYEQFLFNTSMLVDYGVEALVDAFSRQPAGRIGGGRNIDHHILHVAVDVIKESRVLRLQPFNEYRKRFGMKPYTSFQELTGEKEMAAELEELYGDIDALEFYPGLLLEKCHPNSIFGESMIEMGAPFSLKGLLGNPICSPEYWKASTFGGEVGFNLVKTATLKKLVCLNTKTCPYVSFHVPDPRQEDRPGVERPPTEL
The experiment in a line: Inhibition of ovine COX1 peroxidase activity assessed as reduction of PGG2 to PGH2 by measuring oxidized TMPD level at 10 ug/ml by colorimetric assay relative to control.

In data set [13] the test system is Rattus norvegicus. Briefly: Antipyretic activity in albino rat assessed as decrease in yeast-induced pyrexia by measuring temperature index at 10 mg/kg, po measured over 5 hrs by telethermometer (reference value: 1.04 degC). The data set is classed as functional. In short, it runs like this:
as §3

Data set [14] relates to Rattus norvegicus. The experiment in a line: Antipyretic activity in albino rat assessed as yeast-induced pyrexia at 10 mg/kg, po measured at 5 hrs by telethermometer (reference value: 37.89 degC). The data set is classed as functional. The procedure, abridged:
as §3

Data set [15] concerns Rattus norvegicus. The experiment in a line: Acute antiinflammatory activity in albino rat assessed as inhibition of carrageenan-induced paw edema at 10 mg/kg, po administered 1 hr followed by carrageenan challenge measured at 4 hrs by plethysmometric analysis relative to control. Type of data set: functional. The procedure, abridged: as §2
Data set [16] has as its system Rattus norvegicus. The experiment in a line: Antipyretic activity in albino rat assessed as yeast-induced pyrexia at 10 mg/kg, po measured at 2 hrs by telethermometer (reference value: 38.20 degC). The data set is classed as functional. In short, it runs like this:
as §3

Data set [17] has as its system Rattus norvegicus. Briefly: Antipyretic activity in albino rat assessed as yeast-induced pyrexia at 10 mg/kg, po measured at 3 hrs by telethermometer (reference value: 38.11 degC). Type of data set: functional. The procedure, abridged: as §3
Data set [18] has as its system Mus musculus. The experiment in a line: Acute toxicity in albino mouse assessed as effect on general behavioral profile at 2000 mg/kg, po measured for 3 hrs. The data set is classed as organism-based. On the set-up: dose 2000 mg/kg, route oral. Particulars: in vivo. In short, it runs like this:
as §4

The test system of data set [19] is Mus musculus. The experiment in a line: Analgesic activity in albino mouse assessed as protection against glacial acetic acid-induced writhing at 10 mg/kg, po administered 0.5 hrs followed by glacial acetic acid challenge measured for 15 mins relative to control. The data set is classed as functional. The procedure, abridged:
as §1

In data set [20] the test system is Rattus norvegicus. The experiment in a line: Antipyretic activity in albino rat assessed as yeast-induced pyrexia at 10 mg/kg, po measured at 4 hrs by telethermometer (reference value: 38 degC). The data set is classed as functional. In short, it runs like this: as §3
Data set [21] relates to Mus musculus. Briefly: Acute toxicity in albino mouse assessed as effect on autonomic profile at 2000 mg/kg, po measured for 3 hrs. The data set is classed as organism-based. On the set-up: dose 2000 mg/kg, route oral. Particulars: in vivo. In short, it runs like this:
as §4

In data set [22] the target is T2, Prostaglandin G/H synthase 1 (Ovis aries, UniProt P05979).
T2 sequence (P05979 whole entry): T1 sequence (whole entry)
Briefly: Inhibition of ovine COX1 peroxidase activity assessed as reduction of PGG2 to PGH2 by measuring oxidized TMPD level by colorimetric assay.

The test system of data set [23] is Rattus norvegicus. The experiment in a line: Acute antiinflammatory activity in albino rat assessed as inhibition of carrageenan-induced paw edema at 10 mg/kg, po administered 1 hr followed by carrageenan challenge measured at 2 hrs by plethysmometric analysis relative to control. Type of data set: functional. In short, it runs like this:
as §2

Data set [24] relates to Mus musculus. Briefly: Acute toxicity in albino mouse assessed as effect on neurological profile at 2000 mg/kg, po measured for 3 hrs. Set-up: dose 2000 mg/kg, route oral. Type of data set: organism-based. Particulars: in vivo. In short, it runs like this:
as §4

For data set [25], the system named is Rattus norvegicus. The experiment in a line: Antipyretic activity in albino rat assessed as yeast-induced pyrexia at 10 mg/kg, po measured at 1 hr by telethermometer (reference value: 38.26 degC). Type of data set: functional. In short, it runs like this: as §3

Some results are limits rather than exact numbers.

Regarding `O=C(O)Cc1ccccc1Nc1c(Cl)cccc1Cl` [DICLOFENAC], in the data set with Rattus norvegicus [1], the UI is 5.5. The Activity with Mus musculus [2] came to 79.3%. Besides, the inhibition in vivo – broadly, the relative decrease from the control value, in per cent – at 13.5 mg/kg worked out at 66.2% in the data set on Rattus norvegicus [3] and 65.5% with Rattus norvegicus [4].

As to `CC(=O)Nc1ccc(O)cc1` [ACETAMINOPHEN], the T amounted to 37 °C in the data set with Rattus norvegicus [5]; 37.3 °C in the data set with Rattus norvegicus [6]; 38.4 °C in the data set with Rattus norvegicus [7]; 37.6 °C in the data set with Rattus norvegicus [8]; 6.7 °C with Rattus norvegicus [9]; 38 °C with Rattus norvegicus [10].

`S=c1oc(Cc2ccccc2Nc2c(Cl)cccc2Cl)nn1CNc1ccccc1Cl`: the Activity result is given as “Non-toxic” in the data set on Mus musculus [11]; “Non-toxic” in the data set with Mus musculus [18]; 77.6% with Mus musculus [19]; “Non-toxic” in the data set with Mus musculus [21]; “Non-toxic” in the data set on Mus musculus [24]. Moreover, the inhibition (usually the relative decrease from the control value, in per cent) in data set [12] is 27.8%. Further, the T in the data set with Rattus norvegicus [13] is 3.06 °C; in the data set on Rattus norvegicus [14], 37.11 °C; in the data set with Rattus norvegicus [16], 37.77 °C; with Rattus norvegicus [17], 37.36 °C; in the data set on Rattus norvegicus [20], 37.06 °C; with Rattus norvegicus [25], 37.74 °C. For the same compound, the values for the inhibition in vivo at 10 mg/kg with Rattus norvegicus [15] and in the data set with Rattus norvegicus [23] were 61.3% and 59.4%, respectively. Also, in the data set with Rattus norvegicus [1], the UI stood at 3.2. In data set [22], the IC50 (commonly the midpoint of a concentration-inhibition curve) was greater than 50 µM.
